ChEMBL document CHEMBL1123276, “Analgetic and antiinflammatory 7-aroylbenzofuran-5-ylacetic acids and 7-aroylbenzothiophene-5-ylacetic acids” (1986)

Tests used:
Format in all cases: functional
[1] = system: Mus musculus; assay: Inhibition of phenylquinone -induced writhing in male mice by p.o. administration 20 min prior to i.p. phenylquinone (relative to aspirin).
Summary of the method: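 Male mice, 18-20 g, dosed orally in the same aqueous saline/CMC/polysorbate 80/benzyl alcohol vehicle 20 min before intraperitoneal phenylquinone. Writhing observed for 10 min. Potency vs aspirin derived from dose-response curves by analysis of variance. Eight mice per dose group.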

[2] = system: Rattus norvegicus; assay: Anti-inflammatory activity against carrageenan-induced paw edema in female rats relative to phenylbutazone by p.o. administration.
Summary of the method: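 Test agents given in saline/0.5% carboxymethylcellulose/0.4% polysorbate 80/0.9% benzyl alcohol aqueous vehicle. Rats killed 4 h after dosing, and both hindpaws excised and weighed. Potency vs phenylbutazone taken from dose-response plots of mean % weight increase of treated over untreated paw. Six rats per dose, at least four doses, linear parallel curves, analysis of variance.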

[3] = system: Rattus norvegicus; assay: Chronic gastrointestinal erosive activity in male rats by the oral administration was determined.
Summary of the method: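 Male Cox/SD rats, 190-220 g, acclimated about 1 week. Dosed orally once daily in phosphate-buffered saline (1 mL/100 g) for 7 consecutive days, 5 rats per dose. Food withdrawn on the last dosing day. Killed one day after the last dose, with body weight recorded at start and at sacrifice. Stomach and small intestine scored blind for lesions.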

[4] = species: Mus musculus; assay: Dose required for the inhibition of phenylquinone-induced writhing in male mice

O=C(O)Cc1cc(C(=O)c2ccccc2)c2sccc2c1 was tested, and the Relative potency [1] was 0.4 and the Relative potency [2] was 0.6.

O=C(O)Cc1cc2c(c(C(=O)c3ccccc3)c1)SCC2 was tested, and the Relative potency [1] was <1 and the Relative potency [2] was 0.6.

For O=C(O)Cc1cc(C(=O)c2ccc(Cl)cc2)c2occc2c1, the Relative potency [1] was 33.9 and the Relative potency [2] was 0.6.

CC(C(=O)O)c1cc(C(=O)c2ccc(Cl)cc2)c2occc2c1 (stereo not drawn) was tested, and the Relative potency [1] was 42.9 and the Relative potency [2] was 2.

Work on C[S+]([O-])c1ccc(C(=O)c2cc(CC(=O)O)cc3ccoc23)cc1 (stereo not drawn) yielded a Relative potency [1] of 7.5 and a Relative potency [2] of 1.8.

In the case of CC(C(=O)O)c1cc(C(=O)c2ccccc2)c2occc2c1 (stereo not drawn), the Relative potency [1] is reported as 42.4 and the Relative potency [2] is reported as 1.8.

Compound O=C(O)Cc1cc(C(=O)c2ccc(Cl)cc2)c2sccc2c1 has a Relative potency [1] of 7 and a Relative potency [2] of 1.5.

Work on COc1ccc(C(=O)c2cc(CC(=O)O)cc3ccoc23)cc1 yielded a Relative potency [1] of 33 and a Relative potency [2] of 1.

In the case of CS(=O)(=O)c1ccc(C(=O)c2cc(CC(=O)O)cc3ccoc23)cc1, the Relative potency [1] is reported as <1.

CC(C(=O)O)c1cc(C(=O)c2ccc(C=O)cc2)c2occc2c1 (stereo not drawn) showed a Relative potency [1] of 45 and a Relative potency [2] of 1.3.

Work on CSc1ccc(C(=O)c2cc(CC(=O)O)cc3c2OCC3)cc1 yielded a Relative potency [1] of 8 and a Relative potency [2] of 0.2.

O=C(O)Cc1cc2c(c(C(=O)c3ccc(Cl)cc3)c1)OCC2 showed a Relative potency [1] of 7 and a Relative potency [2] of 0.8.

O=C(O)Cc1cc2c(c(C(=O)c3ccccc3)c1)OCC2 gave a Relative potency [1] of 0.25 and a Relative potency [2] of 0.7.

O=C(O)Cc1cc2c(c(C(=O)c3ccc(Cl)cc3)c1)SCC2 was tested, and the Relative potency [1] was 0.6 and the Relative potency [2] was 0.6.

CSc1ccc(C(=O)c2cc(C(C)C(=O)O)cc3ccoc23)cc1 (stereo not drawn) was tested, and the Relative potency [1] was 25, the ED50 [3] was ≤ 1 mg/kg and the Relative potency [2] was 18.6.

With O=C(O)Cc1cc(C(=O)c2ccccc2)c2occc2c1 the Relative potency [1] was 40 and the Relative potency [2] was 1.

Work on COc1ccc2c(c1)c(CC(=O)O)c(C)n2C(=O)c1ccc(Cl)cc1 [INDOMETHACIN] yielded an ED50 [4] of 1.16 mg/kg, a Relative potency [1] of 60 and an ED50 ([3]; Rattus norvegicus, po) of 3 mg/kg. For the same compound, the Relative potency [2] was 16.

With CSc1ccc(C(=O)c2cc(CC(=O)O)cc3ccoc23)cc1 [TIFURAC] the ED50 [4] was 1.2 mg/kg, the Relative potency [1] was 57 and the ED50 ([3]; Rattus norvegicus, po) was ≥ 90 mg/kg. The Relative potency [2] was 3.

Cc1cc(CC(=O)O)n(C)c1C(=O)c1ccc(Cl)cc1 [ZOMEPIRAC] showed an ED50 [4] of 1.75 mg/kg, a Relative potency [1] of 40 and an ED50 ([3]; Rattus norvegicus, po) of 10 mg/kg.
